We go through 18 compounds from ChEMBL document CHEMBL1149424, “Synthesis of functionalized 1,8-naphthyridinones and their evaluation as novel, orally active CB1 receptor inverse agonists” (Bioorg Med Chem Lett, 2006).

One data set deals with Cannabinoid receptor 2 (Homo sapiens, UniProt P34972). The data set is described as follows: Binding affinity at the CB2 receptor.
The next data set has as its target Cannabinoid receptor 1 (Homo sapiens, UniProt P21554). The data set can be described thus: Binding affinity at the CB1 receptor.
A short description of data set [1]: Oral bioavailability in Sprague-Dawley rat. The data set is classed as ADME, organism-based. The settings on record: in vivo.
In data set [2] the test system is Rattus norvegicus. The data set can be described thus: Reduction in food intake in SD rat at 18 hrs after administration of 1.0 mg/kg, po. The data set is classed as functional, Sprague-Dawley. Details: scale not given: the % may be the effect or the level left. An outline of the steps: (§1)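 Diet-induced obese Sprague–Dawley rats, six per treatment group, dosed orally with the compound in 10% Tween 80 in water 30–60 min before dark onset. Food cups weighed every 5 min in an automated system over the 18 h after dosing. Overnight body weight change also recorded. Suppression is expressed relative to vehicle-treated controls.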

A short description of data set [3]: Oral bioavailability in C57BL/6 mouse. The data set is classed as ADME, organism-based. The settings on record: in vivo.
Data set [4] is described as follows: Half life in C57BL/6 mouse. The data set is classed as ADME, organism-based. The settings on record: in vivo.
The nature of data set [5]: Oral bioavailability in Beagle dog. In kind it is ADME, organism-based, Canis lupus familiaris. The settings on record: in vivo.
Data set [6] in a line: Plasma clearance in C57BL/6 mouse. The data set is classed as ADME, organism-based.
The nature of data set [7]: Half life in Sprague-Dawley rat. In kind it is ADME, organism-based. The settings on record: in vivo.
Data set [8] can be described thus: Half life in Beagle dog. The data set is classed as ADME, organism-based, Canis lupus familiaris. The settings on record: in vivo.
The nature of data set [9]: Plasma clearance in rhesus macaque. The data set is classed as ADME, organism-based, Macaca mulatta. The settings on record: rhesus monkey.
The test system of data set [10] is Rattus norvegicus. The data set can be described thus: Reduction in food intake in SD rat at 18 hrs after administration of 3.0 mg/kg, po. The data set is classed as functional, Sprague-Dawley. Details: scale not given: the % may be the effect or the level left. An outline of the steps: as §1
In data set [11] the test system is Mus musculus. The data set is described as follows: Reduction in body weight overnight (18 hrs) in wild type C57BL/6 mice at 10 mg/kg. The data set is classed as functional. Details: scale not given: the % may be the effect or the level left. An outline of the steps: (§2)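 Ad libitum fed 12-week-old male C57BL/6 mice, n = 12 per group, given the compound orally at 1, 3 or 10 mpk in 0.225% methylcellulose/10% Tween 80 about 30 min before the dark phase. Food intake measured at 2 h and overnight. Overnight (18 h) body weight gain recorded and compared with vehicle.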

A short description of data set [12]: Rat brain to plasma ratio at 4 hrs post iv dosing. The data set is classed as ADME, organism-based. The settings on record: Sprague-Dawley. An outline of the steps:
(§3)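 Sprague–Dawley rats were dosed intravenously as part of a pharmacokinetic profile. Brain and plasma concentrations were sampled at 0.25 h and at 4 h post-dose and expressed as a brain-to-plasma ratio.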

Data set [13] in a line: Half life in rhesus macaque. The data set is classed as ADME, organism-based, Macaca mulatta. The settings on record: rhesus monkey, in vivo.
The test system of data set [14] is Rattus norvegicus. The data set is described as follows: Reduction in food intake in SD rat at 18 hrs after administration of 0.3 mg/kg, po. In kind it is functional, Sprague-Dawley. Details: scale not given: the % may be the effect or the level left. An outline of the steps: as §1
A short description of data set [15]: Plasma clearance in Sprague-Dawley rat. The data set is classed as ADME, organism-based.
Data set [16] is described as follows: Rat brain to plasma ratio at 0.25 hrs post iv dosing. The settings on record: Sprague-Dawley. In kind it is ADME, organism-based. An outline of the steps: as §3
Data set [17] relates to Mus musculus. The data set can be described thus: Reduction in food intake in wild type C57BL/6 mice at 2 hrs after administration of 10 mg/kg, po. Details: scale not given: the % may be the effect or the level left. In kind it is functional. An outline of the steps: as §2
A short description of data set [18]: Plasma clearance in Beagle dog. The data set is classed as ADME, organism-based, Canis lupus familiaris.
Data set [19] in a line: Oral bioavailability in rhesus macaque. The data set is classed as ADME, organism-based, Macaca mulatta. The settings on record: rhesus monkey, in vivo.

Molecules are shown by their SMILES. Some results are limits rather than exact numbers.

Chain of Cannabinoid receptor 1 (P21554 whole entry): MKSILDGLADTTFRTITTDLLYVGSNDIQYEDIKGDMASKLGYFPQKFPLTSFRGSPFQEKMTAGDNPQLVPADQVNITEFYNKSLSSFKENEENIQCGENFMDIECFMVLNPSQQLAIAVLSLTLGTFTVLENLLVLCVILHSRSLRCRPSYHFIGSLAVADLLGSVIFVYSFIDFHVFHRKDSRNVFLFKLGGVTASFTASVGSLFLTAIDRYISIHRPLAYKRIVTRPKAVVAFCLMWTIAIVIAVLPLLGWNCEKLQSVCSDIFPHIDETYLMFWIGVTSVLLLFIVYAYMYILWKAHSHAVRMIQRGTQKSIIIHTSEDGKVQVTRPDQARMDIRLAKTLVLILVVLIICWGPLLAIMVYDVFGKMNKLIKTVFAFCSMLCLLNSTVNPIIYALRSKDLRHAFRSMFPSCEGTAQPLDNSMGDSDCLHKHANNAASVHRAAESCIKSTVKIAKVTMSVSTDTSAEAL
Chain of Cannabinoid receptor 2 (P34972 whole entry): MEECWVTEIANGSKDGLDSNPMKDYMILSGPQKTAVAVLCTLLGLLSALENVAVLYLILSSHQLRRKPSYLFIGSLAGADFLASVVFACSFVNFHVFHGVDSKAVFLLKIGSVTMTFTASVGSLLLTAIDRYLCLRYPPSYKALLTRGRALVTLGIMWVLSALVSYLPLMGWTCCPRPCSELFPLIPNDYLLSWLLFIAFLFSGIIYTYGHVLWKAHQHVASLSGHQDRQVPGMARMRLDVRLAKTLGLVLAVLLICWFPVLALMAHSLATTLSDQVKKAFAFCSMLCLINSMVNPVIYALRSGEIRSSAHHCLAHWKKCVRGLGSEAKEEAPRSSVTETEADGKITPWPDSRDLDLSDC

For the compound `CC(=O)Nc1c(C#N)c(=O)n(C)c2nc(-c3ccc(Cl)cc3Cl)c(-c3ccc(Cl)cc3)cc12`, the IC50 at Cannabinoid receptor 2 was 720 nM; at Cannabinoid receptor 1, 35 nM.
Take `CC(=O)Nc1cc(=O)n(C)c2nc(-c3ccc(Cl)cc3Cl)c(-c3ccc(Cl)cc3)cc12`: the IC50 on Cannabinoid receptor 2 stood at 380 nM; on Cannabinoid receptor 1, 110 nM.
Consider `CC(=O)Nc1c(C(C)=O)c(=O)n(C)c2nc(-c3ccc(Cl)cc3Cl)c(-c3ccc(Cl)cc3)cc12` [NAPHTHYRIDINONE], for which the bioavailability in [1] turned out to be 93%; in [3], 70%; in [5], 100%; in data set [19], 96%. The Activity in the data set with Rattus norvegicus [2] was found to be 39%; in the data set on Rattus norvegicus [10], 68%; in the data set on Mus musculus [11], 88%; in the data set on Rattus norvegicus [14], 22%; with Mus musculus [17] it was 49%. This compound also displayed an IC50 on Cannabinoid receptor 2 of 4100 nM. The half-life in data set [4] was > 8 h; in [7], > 8 h; in data set [8] it was > 24 h; in data set [13] it was 22 h. The clearance in data set [6] was 13.9 mL/min/kg; in [9], 1.4 mL/min/kg; in data set [15], 12 mL/min/kg; in data set [18] it was 4.4 mL/min/kg. In addition, the concentration ratio (Kp) at 4 h in [12] was 2.7. Besides, in [16], the Kp at 0.25 h is 0.9.
In the case of `CC(=O)Nc1c(C(C)=O)c(=O)n(CCO)c2nc(-c3ccc(Cl)cc3Cl)c(-c3ccc(Cl)cc3)cc12`, the concentration for half-maximal inhibition (IC50) on Cannabinoid receptor 2 was 1500 nM; at Cannabinoid receptor 1, 32 nM.
Turning to `CC(=O)Nc1c(C(C)=O)c(=O)[nH]c2nc(-c3ccc(Cl)cc3Cl)c(-c3ccc(Cl)cc3)cc12`, the IC50 amounted to 1400 nM at Cannabinoid receptor 2 and 77 nM on Cannabinoid receptor 1.
The corresponding values for `COc1c(NC(C)=O)c2cc(-c3ccc(Cl)cc3)c(-c3ccc(Cl)cc3Cl)nc2n(C)c1=O` are 1100 nM and 24 nM.
Take `CC(=O)Nc1c(C(C)C)c(=O)n(C)c2nc(-c3ccc(Cl)cc3Cl)c(-c3ccc(Cl)cc3)cc12`: the IC50 on Cannabinoid receptor 2 stood at 5400 nM; at Cannabinoid receptor 1, 15 nM.
The corresponding values for `CC(=O)c1c(C)c2cc(-c3ccc(Cl)cc3)c(-c3ccc(Cl)cc3Cl)nc2n(C)c1=O` are 1400 nM and 55 nM.
Regarding `CC(=O)Nc1c(C(C)=O)c(=O)n(CC(C)C)c2nc(-c3ccc(Cl)cc3Cl)c(-c3ccc(Cl)cc3)cc12`, the half-inhibitory concentration (IC50) at Cannabinoid receptor 2 amounted to 6200 nM; at Cannabinoid receptor 1, 2.3 nM.
Regarding `CC(=O)Nc1c(C)c(=O)n(C)c2nc(-c3ccc(Cl)cc3Cl)c(-c3ccc(Cl)cc3)cc12`, the half-maximal inhibitory concentration (IC50) stood at 1500 nM on Cannabinoid receptor 2 and 26 nM on Cannabinoid receptor 1.
The matching figures for `CC(=O)Nc1c(C(C)=O)c(=O)n(CC2CCCO2)c2nc(-c3ccc(Cl)cc3Cl)c(-c3ccc(Cl)cc3)cc12` (centres undefined): 1400 nM and 5.2 nM.
Take `COCC(=O)Nc1c(C(C)=O)c(=O)n(C)c2nc(-c3ccc(Cl)cc3Cl)c(-c3ccc(Cl)cc3)cc12`: the IC50 turned out to be 3200 nM at Cannabinoid receptor 2 and 24 nM at Cannabinoid receptor 1.
The matching figures for `CC(=O)Nc1c(N(C)C)c(=O)n(C)c2nc(-c3ccc(Cl)cc3Cl)c(-c3ccc(Cl)cc3)cc12`: 2500 nM and 20 nM.
The corresponding values for `CC(=O)c1c(NC(=O)CO)c2cc(-c3ccc(Cl)cc3)c(-c3ccc(Cl)cc3Cl)nc2n(C)c1=O` are 3600 nM and 46 nM.
As for `CC(=O)c1c(N)c2cc(-c3ccc(Cl)cc3)c(-c3ccc(Cl)cc3Cl)nc2n(C)c1=O`, the figures for the concentration for half-maximal inhibition (IC50) on Cannabinoid receptor 2 and on Cannabinoid receptor 1 were 1100 nM and 120 nM, respectively.
Take `COCCn1c(=O)c(C(C)=O)c(NC(C)=O)c2cc(-c3ccc(Cl)cc3)c(-c3ccc(Cl)cc3Cl)nc21`: the IC50 at Cannabinoid receptor 2 amounted to 1800 nM; at Cannabinoid receptor 1, 3.7 nM.
The matching figures for `CC(=O)Nc1c(C(C)=O)c(=O)n(Cc2ccccc2)c2nc(-c3ccc(Cl)cc3Cl)c(-c3ccc(Cl)cc3)cc12`: 5100 nM and 2.3 nM.
The corresponding values for `CC(=O)c1c(N(C)C)c2cc(-c3ccc(Cl)cc3)c(-c3ccc(Cl)cc3Cl)nc2n(C)c1=O` are 1400 nM and 96 nM.

Broadly, the IC50 is the concentration at which inhibition is half-maximal. The bioavailability is dose-corrected exposure relative to a reference, in per cent. One may read the half-life as how long it takes for the measured level to halve. What is called clearance is the rate of elimination divided by the concentration. As a reminder, the Kp is the ratio of the level in a tissue or fluid to that in plasma or blood.
